Reference: ChEMBL document CHEMBL1124390, “Synthesis and antiviral activity of phosphonoacetic and phosphonoformic acid esters of 5-bromo-2'-deoxyuridine and related pyrimidine nucleosides and acyclonucleosides” (1989)

Experiments:
Format in all cases: functional
[1] = tested on: Human alphaherpesvirus 2; test: Concentration required to reduce the number of viral plaques […] cell monolayers of herpes simplex virus type 2.
Summary of the method: (§1)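 Plaque-reduction assay on Vero monkey kidney cells grown in DMEM + 10% v/v newborn bovine serum. HSV-1 strain HFEM or HSV-2 strain 3345, 50 pfu in duplicate, adsorbed at 4 °C to drained monolayers. Serum-free medium with carboxymethylcellulose plus compound dilution series added; 3 days at 37 °C. Formaldehyde fixation, Giemsa stain; ID50 interpolated from plotted results.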

[2] = tested on: Human alphaherpesvirus 1; test: Concentration required to reduce the number of viral plaques […] cell monolayers of herpes simplex virus type 1.; summary of the method: as §1
[3] = tested on: Human alphaherpesvirus 1; test: Concentration required to protect 50% of mice against a systemic infection of HSV-1.
Summary of the method: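 Swiss albino mice (9-12 g) given test substance 0.5 mL ip at -24, 0 and +24 h relative to infection (three treatments); controls got 0.5 mL water ip on the same schedule. Infection ip with approx 10x LD50 of HSV-1. Survivors counted on day 21; PD50 derived by Reed-Muench method.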

SMILES | ID50 [1] [µM] | ID50 [2] [µM] | PD50 [3] [mM/kg]
Nc1nc(O)c2ncn(C3O[C@H](COP(=O)(O)CC(=O)O)[C@@H](O)[C@H]3O)c2n1 (stereo partly specified) | >2000 | >2000 | 0.36
O=C(O)P(=O)(O)O [FOSCARNET] | 120 | 130 | 
O=C(O)CP(=O)(O)OC[C@H]1OC(n2ccc(=O)[nH]c2=O)[C@H](O)[C@@H]1O (stereo partly specified) |  | 300 | 0.31
O=C(O)CP(=O)(O)OC[C@H]1O[C@@H](n2cc(/C=C/Br)c(=O)[nH]c2=O)C[C@@H]1O | 1000 | 2.7 | 
Cc1cn([C@@H]2O[C@H](CO)[C@@H](O)[C@@H]2O)c(=O)[nH]c1=O | 19 | 10 | 
Nc1ncnc2c1ncn2[C@@H]1O[C@H](COP(=O)(O)CC(=O)O)[C@@H](O)[C@@H]1O | >2000 | >2000 | 0.53
O=c1[nH]c(=O)n(C2O[C@H](CO)[C@@H](O)[C@@H]2O)cc1I (stereo partly specified) | 60 | 13 | 
Cc1cn(C2O[C@H](COP(=O)(O)CC(=O)O)[C@@H](O)[C@@H]2O)c(=O)[nH]c1=O (stereo partly specified) | >2000 | >2000 | 
Nc1ccn(C2O[C@H](COP(=O)(O)CC(=O)O)[C@@H](O)[C@H]2O)c(=O)n1 (stereo partly specified) | 1200 | 1600 | 
Nc1nc(=O)n([C@H]2C[C@H](O)[C@@H](COP(=O)(O)CC(=O)O)O2)cc1Br | 15 | 72 | 
Nc1ncnc2c1ncn2[C@@H]1O[C@H](CO)[C@@H](O)[C@@H]1O [VIDARABINE] | 75 | 11 | 
C#Cc1cn([C@H]2C[C@H](O)[C@@H](COP(=O)(O)CC(=O)O)O2)c(=O)[nH]c1=O | >200 | >200 | 
Nc1nc(O)c2ncn(COCCOP(=O)(O)CC(=O)O)c2n1 | 1500 | 1800 | 
Cc1cn([C@H]2C[C@H](O)[C@@H](COP(=O)(O)CC(=O)O)O2)c(=O)[nH]c1=O | 160 | 400 | 0.45
Nc1ncc([C@@H]2O[C@H](COP(=O)(O)CC(=O)O)[C@@H](O)[C@H]2O)c(=O)[nH]1 | 770 | 780 | 
CCc1cn([C@H]2C[C@H](O)[C@@H](CO)O2)c(=O)[nH]c1=O [EDOXUDINE] | 23 | 40 | 
O=c1[nH]c(=O)n([C@H]2C[C@H](O)[C@@H](CO)O2)cc1/C=C/Br [BRIVUDINE] | 4.2 | 0.6 | 
O=C(O)CP(=O)(O)OC[C@H]1OC(n2cc(I)c(=O)[nH]c2=O)[C@@H](O)[C@@H]1O (stereo partly specified) | >2000 | >2000 | 
CCc1cn([C@H]2C[C@H](O)[C@@H](COP(=O)(O)CC(=O)O)O2)c(=O)[nH]c1=O | 700 | 300 | 

SMILES | ID50 [1] [µM] | ID50 [2] [µM] | PD50 [3] [mM/kg]
C#Cc1cn([C@H]2C[C@H](O)[C@@H](CO)O2)c(=O)[nH]c1=O | 11 | 11 | 
Nc1ncnc2c1ncn2[C@H]1C[C@H](O)[C@@H](COP(=O)(O)CC(=O)O)O1 | >2000 | >2000 | 1.05
O=c1[nH]c(=O)n([C@H]2C[C@H](O)[C@@H](CO)O2)cc1I [IDOXURIDINE] | 2.3 | 2 | 
C=Cc1cn(C2O[C@H](COP(=O)(O)CC(=O)O)[C@@H](O)[C@@H]2O)c(=O)[nH]c1=O (stereo partly specified) | >2000 | >2000 | 
O=C(O)CP(=O)(O)OC[C@H]1O[C@@H](n2cc(Br)c(=O)[nH]c2=O)C[C@@H]1O | 1.2 | 16 | 0.2
Nc1nc(=O)n([C@H]2C[C@H](O)[C@@H](CO)O2)cc1Br | 0.15 | 1.5 | 
O=c1[nH]c(=O)n([C@H]2C[C@H](O)[C@@H](CO)O2)cc1Br [BROXURIDINE] | 0.7 | 2 | 
O=C(O)CP(=O)(O)OC[C@H]1O[C@@H](n2cc(I)c(=O)[nH]c2=O)C[C@@H]1O | 10 | 40 | 0.21
CC(=O)c1cn(C2O[C@H](COP(=O)(O)CC(=O)O)[C@@H](O)[C@@H]2O)c(=O)[nH]c1=O (stereo partly specified) | >2000 | >2000 | 
O=C(O)CP(=O)(O)O [FOSFONET] | 240 | 230 | 0.67
C=Cc1cn([C@H]2C[C@H](O)[C@@H](COP(=O)(O)CC(=O)O)O2)c(=O)[nH]c1=O | 50 | 14 | 
O=C(CP(=O)(O)O)OC[C@H]1O[C@@H](n2cc(Br)c(=O)[nH]c2=O)C[C@@H]1O | 7.4 | 12 | 
Nc1ncnc2c1ncn2[C@@H]1O[C@H](COP(=O)(O)CC(=O)O)[C@@H](O)[C@H]1O |  | 580 | 0.4
O=C(O)P(=O)(O)OC[C@H]1O[C@@H](n2cc(Br)c(=O)[nH]c2=O)C[C@@H]1O | 0.44 | 4.6 | 
Nc1nc2c(ncn2COCCO)c(=O)[nH]1 [ACYCLOVIR] | 2.2 | 1.3 | 
O=C(O)CP(=O)(O)OC[C@H]1OC(n2cc(Br)c(=O)[nH]c2=O)[C@@H](O)[C@@H]1O (stereo partly specified) | >2000 | >2000 | 
O=c1[nH]c(=O)n([C@@H]2O[C@H](CO)[C@@H](O)[C@@H]2O)cc1Br | 5.9 | 5 | 
C=Cc1cn([C@H]2C[C@H](O)[C@@H](CO)O2)c(=O)[nH]c1=O | 2 | 0.8 | 
